According to ChEMBL document CHEMBL1165965, “Synthesis and structure-activity relationships of 1,2,3,4-tetrahydropyrido[2,3-b]pyrazines as potent and selective inhibitors of the anaplastic lymphoma kinase” (Bioorg Med Chem, 2010):

Tests used:
[1] = test system: Epidermal growth factor receptor (Homo sapiens), P00533 [G719C]; experiment: Inhibition of EGFR G719C mutant at 1 uM; type: protein assay
Summary of the method: (§1)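 Single-concentration screen using Ambit Bioscience KINOMEscan technology across a panel of 250–400 kinases. Per-kinase inhibition from this screen was summarized as S(90), the fraction of kinases inhibited by more than 90%.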

[2] = molecular target: Protein kinase C theta type (Homo sapiens) (UniProt Q04759); experiment: Inhibition of PRKCQ at 1 uM
Protein kinase C theta type (Homo sapiens), sequence (Q04759 whole entry, looked up): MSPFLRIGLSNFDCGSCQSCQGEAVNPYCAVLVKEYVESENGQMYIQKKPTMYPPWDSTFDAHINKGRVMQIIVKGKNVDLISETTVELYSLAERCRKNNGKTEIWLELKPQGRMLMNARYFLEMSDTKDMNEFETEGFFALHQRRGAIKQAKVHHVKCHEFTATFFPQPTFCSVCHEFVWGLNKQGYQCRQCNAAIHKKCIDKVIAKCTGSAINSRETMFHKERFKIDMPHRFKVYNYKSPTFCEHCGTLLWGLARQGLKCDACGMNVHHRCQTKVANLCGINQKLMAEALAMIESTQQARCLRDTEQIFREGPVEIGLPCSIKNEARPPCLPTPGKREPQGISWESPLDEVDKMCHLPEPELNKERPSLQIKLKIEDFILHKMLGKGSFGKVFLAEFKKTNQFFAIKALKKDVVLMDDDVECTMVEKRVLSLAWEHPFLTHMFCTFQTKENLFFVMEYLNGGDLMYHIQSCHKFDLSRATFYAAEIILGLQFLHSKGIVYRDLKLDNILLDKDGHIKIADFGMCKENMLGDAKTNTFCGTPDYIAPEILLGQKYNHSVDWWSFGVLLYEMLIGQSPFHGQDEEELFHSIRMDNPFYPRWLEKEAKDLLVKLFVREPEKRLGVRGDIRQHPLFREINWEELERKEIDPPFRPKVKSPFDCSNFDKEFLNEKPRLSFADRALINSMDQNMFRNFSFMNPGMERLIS

[3] = molecular target: Mitogen-activated protein kinase kinase kinase 4 (Homo sapiens) (UniProt Q9Y6R4); experiment: Inhibition of MAP3K4 at 1 uM
Mitogen-activated protein kinase kinase kinase 4 (Homo sapiens), sequence (Q9Y6R4 whole entry): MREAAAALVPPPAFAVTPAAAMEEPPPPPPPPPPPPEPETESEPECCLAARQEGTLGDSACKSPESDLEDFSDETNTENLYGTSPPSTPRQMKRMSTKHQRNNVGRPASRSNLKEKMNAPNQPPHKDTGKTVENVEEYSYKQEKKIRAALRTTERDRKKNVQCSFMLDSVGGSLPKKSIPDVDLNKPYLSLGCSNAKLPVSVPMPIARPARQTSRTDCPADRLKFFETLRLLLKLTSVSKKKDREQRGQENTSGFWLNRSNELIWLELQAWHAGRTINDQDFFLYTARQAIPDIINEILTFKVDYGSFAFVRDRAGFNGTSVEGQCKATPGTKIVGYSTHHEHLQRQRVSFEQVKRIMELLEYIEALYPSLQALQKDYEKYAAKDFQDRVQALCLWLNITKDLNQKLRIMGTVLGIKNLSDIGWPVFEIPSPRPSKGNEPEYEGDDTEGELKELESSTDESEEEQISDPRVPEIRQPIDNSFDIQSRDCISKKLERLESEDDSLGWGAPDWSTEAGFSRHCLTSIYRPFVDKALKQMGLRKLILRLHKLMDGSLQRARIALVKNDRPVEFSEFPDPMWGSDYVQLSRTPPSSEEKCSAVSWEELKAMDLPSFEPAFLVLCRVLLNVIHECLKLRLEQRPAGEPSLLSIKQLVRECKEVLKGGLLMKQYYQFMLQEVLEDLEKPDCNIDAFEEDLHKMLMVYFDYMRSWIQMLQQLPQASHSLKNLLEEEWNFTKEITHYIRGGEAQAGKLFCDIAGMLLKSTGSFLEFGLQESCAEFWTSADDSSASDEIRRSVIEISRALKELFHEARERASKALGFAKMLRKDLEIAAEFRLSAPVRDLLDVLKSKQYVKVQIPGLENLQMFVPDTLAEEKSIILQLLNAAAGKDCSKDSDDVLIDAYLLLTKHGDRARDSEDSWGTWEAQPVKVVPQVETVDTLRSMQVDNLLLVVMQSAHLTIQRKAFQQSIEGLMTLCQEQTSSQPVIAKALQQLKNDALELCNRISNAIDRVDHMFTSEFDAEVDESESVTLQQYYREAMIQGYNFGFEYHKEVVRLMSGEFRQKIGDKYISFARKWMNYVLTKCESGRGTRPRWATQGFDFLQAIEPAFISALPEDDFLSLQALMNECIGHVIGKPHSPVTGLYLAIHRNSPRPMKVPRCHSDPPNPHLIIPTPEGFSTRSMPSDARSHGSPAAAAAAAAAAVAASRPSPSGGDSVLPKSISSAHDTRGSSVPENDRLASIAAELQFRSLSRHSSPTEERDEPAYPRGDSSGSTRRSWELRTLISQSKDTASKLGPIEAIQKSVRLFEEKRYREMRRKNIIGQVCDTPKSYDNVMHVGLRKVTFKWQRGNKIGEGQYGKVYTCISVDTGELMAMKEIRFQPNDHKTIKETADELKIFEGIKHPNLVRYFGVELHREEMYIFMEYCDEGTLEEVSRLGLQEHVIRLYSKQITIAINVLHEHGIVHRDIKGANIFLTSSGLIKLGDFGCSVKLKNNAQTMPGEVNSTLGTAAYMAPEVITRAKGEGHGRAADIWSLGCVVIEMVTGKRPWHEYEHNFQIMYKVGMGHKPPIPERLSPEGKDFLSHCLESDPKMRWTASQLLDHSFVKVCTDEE

[4] = molecular target: T1, Serine/threonine-protein kinase BRSK2 (Homo sapiens) (UniProt Q8IWQ3); experiment: Inhibition of BRSK2 at 1 uM
T1 sequence (whole entry): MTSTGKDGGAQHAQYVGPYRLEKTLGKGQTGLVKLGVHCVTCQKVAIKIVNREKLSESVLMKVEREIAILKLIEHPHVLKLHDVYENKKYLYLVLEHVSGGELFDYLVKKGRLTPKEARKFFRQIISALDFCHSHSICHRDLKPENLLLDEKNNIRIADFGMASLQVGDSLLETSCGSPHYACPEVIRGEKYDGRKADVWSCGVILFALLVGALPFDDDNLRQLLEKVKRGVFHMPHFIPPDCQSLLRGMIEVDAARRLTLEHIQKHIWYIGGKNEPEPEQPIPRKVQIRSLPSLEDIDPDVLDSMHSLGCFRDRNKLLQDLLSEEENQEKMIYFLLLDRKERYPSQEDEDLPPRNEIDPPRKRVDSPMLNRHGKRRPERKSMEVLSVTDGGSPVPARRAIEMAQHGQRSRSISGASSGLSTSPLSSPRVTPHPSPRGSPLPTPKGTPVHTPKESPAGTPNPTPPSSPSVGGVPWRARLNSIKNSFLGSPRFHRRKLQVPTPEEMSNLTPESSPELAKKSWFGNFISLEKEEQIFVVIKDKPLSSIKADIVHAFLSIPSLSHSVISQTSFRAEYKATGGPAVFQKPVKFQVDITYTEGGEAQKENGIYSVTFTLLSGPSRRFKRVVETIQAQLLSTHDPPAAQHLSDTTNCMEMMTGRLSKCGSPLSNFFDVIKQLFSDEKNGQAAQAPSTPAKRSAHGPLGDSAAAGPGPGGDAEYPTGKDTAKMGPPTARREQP
Summary of the method: (§2)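 Ambit KINOMEscan screen at a single concentration across a 250–400 kinase panel, recorded as percent inhibition. Selectivity was expressed as S(90), the fraction of kinases inhibited >90%.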

[5] = molecular target: T2, Serine/threonine-protein kinase Nek9 (Homo sapiens) (UniProt Q8TD19); experiment: Inhibition of NEK9 at 1 uM
T2 sequence (whole entry): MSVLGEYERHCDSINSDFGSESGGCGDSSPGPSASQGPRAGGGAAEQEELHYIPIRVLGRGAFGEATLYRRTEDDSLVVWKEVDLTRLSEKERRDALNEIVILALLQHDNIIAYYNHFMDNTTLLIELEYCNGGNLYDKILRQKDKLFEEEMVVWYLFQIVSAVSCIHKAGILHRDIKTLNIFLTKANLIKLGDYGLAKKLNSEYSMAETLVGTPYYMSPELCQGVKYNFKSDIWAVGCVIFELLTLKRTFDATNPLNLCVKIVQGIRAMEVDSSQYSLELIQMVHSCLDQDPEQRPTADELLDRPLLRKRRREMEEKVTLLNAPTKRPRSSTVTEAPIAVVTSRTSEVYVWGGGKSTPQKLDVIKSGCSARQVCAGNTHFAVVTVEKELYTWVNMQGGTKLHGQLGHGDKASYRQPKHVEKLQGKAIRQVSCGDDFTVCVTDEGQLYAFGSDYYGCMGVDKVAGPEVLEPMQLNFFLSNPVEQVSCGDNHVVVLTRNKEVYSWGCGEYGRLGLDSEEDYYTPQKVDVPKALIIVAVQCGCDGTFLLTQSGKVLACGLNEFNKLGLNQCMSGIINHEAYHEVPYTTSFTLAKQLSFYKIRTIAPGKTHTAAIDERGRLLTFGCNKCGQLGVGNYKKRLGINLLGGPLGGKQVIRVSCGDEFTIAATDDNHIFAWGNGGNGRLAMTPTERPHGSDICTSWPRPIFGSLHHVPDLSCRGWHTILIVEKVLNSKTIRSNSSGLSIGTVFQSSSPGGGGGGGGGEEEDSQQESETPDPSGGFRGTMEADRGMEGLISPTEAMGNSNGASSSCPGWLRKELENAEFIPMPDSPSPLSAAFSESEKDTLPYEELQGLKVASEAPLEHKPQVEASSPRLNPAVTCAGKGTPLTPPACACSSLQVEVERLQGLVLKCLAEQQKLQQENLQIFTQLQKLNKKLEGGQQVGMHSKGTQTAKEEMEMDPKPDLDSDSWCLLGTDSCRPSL

[6] = molecular target: T3, Myosin light chain kinase family member 4 (Homo sapiens) (UniProt Q86YV6); experiment: Inhibition of SgK085 at 1 uM
T3 sequence (whole entry): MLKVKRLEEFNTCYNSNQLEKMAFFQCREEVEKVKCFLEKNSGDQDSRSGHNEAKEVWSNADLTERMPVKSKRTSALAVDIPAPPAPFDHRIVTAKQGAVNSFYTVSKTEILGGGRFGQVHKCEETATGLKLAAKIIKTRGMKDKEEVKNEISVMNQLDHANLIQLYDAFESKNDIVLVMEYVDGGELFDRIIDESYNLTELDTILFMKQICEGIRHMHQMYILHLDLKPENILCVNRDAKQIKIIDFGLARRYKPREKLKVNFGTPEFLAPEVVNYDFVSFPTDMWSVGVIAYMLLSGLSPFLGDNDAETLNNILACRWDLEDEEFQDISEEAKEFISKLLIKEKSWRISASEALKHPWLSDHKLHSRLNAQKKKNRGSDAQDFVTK

[7] = molecular target: Casein kinase I isoform gamma-1 (Homo sapiens) (UniProt Q9HCP0); experiment: Inhibition of CSNK1G1 at 1 uM; summary of the method: as §1
Casein kinase I isoform gamma-1 (Homo sapiens), sequence (Q9HCP0 whole entry, looked up, canonical isoform): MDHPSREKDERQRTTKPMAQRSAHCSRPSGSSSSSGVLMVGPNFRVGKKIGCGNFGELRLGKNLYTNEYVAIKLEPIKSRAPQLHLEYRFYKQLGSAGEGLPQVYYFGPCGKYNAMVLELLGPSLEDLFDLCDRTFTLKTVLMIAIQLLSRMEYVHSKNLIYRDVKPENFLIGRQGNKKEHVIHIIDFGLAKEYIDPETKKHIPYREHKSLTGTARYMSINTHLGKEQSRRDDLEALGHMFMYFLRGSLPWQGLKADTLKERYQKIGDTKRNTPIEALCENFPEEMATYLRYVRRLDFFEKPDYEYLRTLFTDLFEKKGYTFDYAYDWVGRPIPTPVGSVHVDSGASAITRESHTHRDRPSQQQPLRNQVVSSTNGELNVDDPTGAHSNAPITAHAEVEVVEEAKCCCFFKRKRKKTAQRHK

[8] = molecular target: T4, Serine/threonine-protein kinase 17A (Homo sapiens) (UniProt Q9UEE5); experiment: Inhibition of DRAK1 at 1 uM
T4 sequence (whole entry): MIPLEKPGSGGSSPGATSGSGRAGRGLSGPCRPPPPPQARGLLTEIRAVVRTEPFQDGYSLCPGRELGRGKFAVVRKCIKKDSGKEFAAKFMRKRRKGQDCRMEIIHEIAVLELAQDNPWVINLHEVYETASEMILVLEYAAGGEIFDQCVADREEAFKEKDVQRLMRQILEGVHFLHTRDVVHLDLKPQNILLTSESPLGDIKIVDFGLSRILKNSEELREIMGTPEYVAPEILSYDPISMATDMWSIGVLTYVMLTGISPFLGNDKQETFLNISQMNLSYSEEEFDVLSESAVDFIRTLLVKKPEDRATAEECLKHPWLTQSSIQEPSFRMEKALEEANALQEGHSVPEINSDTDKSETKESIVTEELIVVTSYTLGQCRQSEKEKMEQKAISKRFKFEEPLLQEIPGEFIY

[9] = molecular target: Calcium/calmodulin-dependent protein kinase kinase 1 (Homo sapiens) (UniProt Q8N5S9); experiment: Inhibition of CAMKK1 at 1 uM; summary of the method: as §2
Calcium/calmodulin-dependent protein kinase kinase 1 (Homo sapiens), sequence (Q8N5S9 whole entry, looked up): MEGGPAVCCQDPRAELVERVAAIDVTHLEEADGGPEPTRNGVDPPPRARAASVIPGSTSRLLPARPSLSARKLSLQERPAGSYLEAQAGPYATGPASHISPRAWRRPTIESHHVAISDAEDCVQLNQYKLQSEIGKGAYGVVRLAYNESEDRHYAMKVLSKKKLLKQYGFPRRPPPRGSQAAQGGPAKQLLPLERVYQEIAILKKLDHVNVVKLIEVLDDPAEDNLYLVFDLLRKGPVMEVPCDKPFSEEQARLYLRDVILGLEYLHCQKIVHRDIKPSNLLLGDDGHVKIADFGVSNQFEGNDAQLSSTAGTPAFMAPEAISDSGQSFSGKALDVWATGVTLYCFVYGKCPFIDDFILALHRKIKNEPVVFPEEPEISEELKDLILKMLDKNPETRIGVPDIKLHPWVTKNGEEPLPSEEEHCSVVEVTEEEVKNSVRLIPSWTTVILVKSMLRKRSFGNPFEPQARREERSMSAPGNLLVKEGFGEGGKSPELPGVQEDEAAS

Epidermal growth factor receptor (Homo sapiens), P00533 [G719C], sequence (P00533 whole entry G719C): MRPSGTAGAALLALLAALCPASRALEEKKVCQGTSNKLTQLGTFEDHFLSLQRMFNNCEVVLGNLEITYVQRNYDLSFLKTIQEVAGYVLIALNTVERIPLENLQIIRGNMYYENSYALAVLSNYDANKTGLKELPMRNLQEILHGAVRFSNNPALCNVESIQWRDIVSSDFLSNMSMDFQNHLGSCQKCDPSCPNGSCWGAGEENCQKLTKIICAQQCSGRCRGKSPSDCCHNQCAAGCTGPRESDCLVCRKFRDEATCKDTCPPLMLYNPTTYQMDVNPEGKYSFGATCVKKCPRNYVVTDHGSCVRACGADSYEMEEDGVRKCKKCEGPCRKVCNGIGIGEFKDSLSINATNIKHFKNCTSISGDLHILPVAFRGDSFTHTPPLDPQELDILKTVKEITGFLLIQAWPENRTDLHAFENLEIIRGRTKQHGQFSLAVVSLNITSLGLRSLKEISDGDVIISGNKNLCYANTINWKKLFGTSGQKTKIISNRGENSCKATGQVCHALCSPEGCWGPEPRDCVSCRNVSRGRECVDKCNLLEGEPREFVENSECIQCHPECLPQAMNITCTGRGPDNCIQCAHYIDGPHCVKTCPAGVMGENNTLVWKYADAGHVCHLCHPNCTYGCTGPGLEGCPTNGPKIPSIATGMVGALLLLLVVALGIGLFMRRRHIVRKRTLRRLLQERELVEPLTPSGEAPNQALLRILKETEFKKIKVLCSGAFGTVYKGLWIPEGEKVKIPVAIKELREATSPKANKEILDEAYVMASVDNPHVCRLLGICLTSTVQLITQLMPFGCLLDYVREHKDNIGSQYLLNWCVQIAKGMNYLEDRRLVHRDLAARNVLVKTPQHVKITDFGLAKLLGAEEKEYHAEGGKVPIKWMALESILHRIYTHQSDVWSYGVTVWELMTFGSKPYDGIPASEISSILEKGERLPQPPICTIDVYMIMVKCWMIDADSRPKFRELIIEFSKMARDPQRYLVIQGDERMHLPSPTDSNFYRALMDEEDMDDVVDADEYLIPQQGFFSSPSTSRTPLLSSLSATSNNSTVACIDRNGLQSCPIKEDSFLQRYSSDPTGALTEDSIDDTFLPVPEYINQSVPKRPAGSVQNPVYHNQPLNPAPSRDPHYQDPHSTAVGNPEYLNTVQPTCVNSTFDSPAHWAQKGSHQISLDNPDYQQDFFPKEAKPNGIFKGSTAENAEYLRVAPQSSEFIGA

inhibition [1] | inhibition [2] | inhibition [3] | inhibition [4] | inhibition [6] | inhibition [7] | inhibition [8] | inhibition [9] | SMILES | inhibition [5]
< 50% | < 50% | < 50% | < 50% | < 50% | < 50% | < 50% | < 50% | CC(=O)N1CCN(c2cc(-c3cnc4c(c3)N(Cc3cc(Cl)ccc3C(F)(F)F)CCN4)ccn2)CC1 | < 50%
< 50% | – | < 50% | < 50% | – | < 50% | – | < 50% | O=C(O)c1ccc(-c2cnc3c(c2)N(Cc2cc(Cl)ccc2C(F)(F)F)CCN3)cc1 | < 50%
< 50% | – | < 50% | < 50% | – | < 50% | – | < 50% | O=C(c1ccc(-c2cnc3c(c2)N(Cc2cc(Cl)ccc2C(F)(F)F)CCN3)cc1)N1CCCCC1 | < 50%
< 50% | < 50% | < 50% | < 50% | < 50% | < 50% | < 50% | < 50% | CN1CCN(c2ccc(-c3cnc4c(c3)N(Cc3cc(Cl)ccc3C(F)(F)F)CCN4)cn2)CC1 | < 50%
< 50% | < 50% | < 50% | < 50% | < 50% | < 50% | < 50% | < 50% | CN1CCN(c2ccc(-c3cnc4c(c3)N(Cc3cc(F)ccc3F)CCN4)cn2)CC1 | < 50%
< 50% | < 50% | < 50% | < 50% | < 50% | < 50% | < 50% | < 50% | CN1CCN(c2ccc(-c3cnc4c(c3)N(Cc3cc(Cl)ccc3Cl)CCN4)cn2)CC1 | < 50%
< 50% | – | – | < 50% | – | < 50% | – | < 50% | COC1CCN(C(=O)c2ccc(-c3cnc4c(c3)N(Cc3cc(Cl)ccc3C(F)(F)F)CCN4)cc2)CC1 | < 50%
< 50% | < 50% | < 50% | < 50% | < 50% | < 50% | < 50% | < 50% | CN1CCN(c2ccc(-c3cnc4c(c3)N(Cc3c(F)ccc(F)c3Cl)CCN4)cn2)CC1 | < 50%
< 50% | < 50% | < 50% | < 50% | < 50% | < 50% | < 50% | < 50% | FC(F)(F)c1ccc(Cl)cc1CN1CCNc2ncc(-c3ccnc(N4CCNCC4)c3)cc21 | < 50%
< 50% | – | < 50% | 63.8% | – | < 50% | – | < 50% | O=C(c1ccc(-c2cnc3c(c2)N(Cc2cc(Cl)ccc2C(F)(F)F)CCN3)cc1)N1CCC(N2CCCC2)CC1 | < 50%
